MC4R ag barr: MC4R agonists recruiting beta-arrestin, primary screen, cell-based, luminescence, agonist arm of biased-ligand search; U2OS MC4R beta-arrestin complementation; percent of melanotan II response, DMSO zero; activation, % at 8.9 µM; actives 0.98% (n = 360,000);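 active = activation above a per-plate cutoff, the mean activation of sample wells on that plate plus 3 SD, cut at about 8% in these data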
CFTR F508del cor: F508del CFTR correction, initial screen, CFBE line, single point; CFBE cells, YFP halide quenching; stimulated with forskolin plus potentiator P3; % fluorescence drop versus neutral controls; activity (quench increase), % at 7.58 µM; actives 0.36% (n = 350,000);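 active = mean added fluorescence quench of at least 8% versus neutral control, with both replicates also reaching 8%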;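 note: cells transiently co-express mutant CFTR-F508del with the halide-sensitive YFP; corrector assay measuring rescue of mutant channel to the surface after 24 h compound exposure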
MC4R antag cAMP: MC4R antagonists of cAMP signaling, primary screen, cell-based, TR-FRET, antagonist arm of biased-ligand search | inhibition, % at 6.5 µM | Melanocortin receptor 4 (Homo sapiens), P32245 | actives 0.48% (n = 360,000) | AID 540295, 2011 | MC4R-expressing cells, MTII-stimulated cAMP, LANCE TR-FRET;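 active = inhibition above its plate's cutoff, the mean of tested wells on that plate plus 3 SD, cut at about 29% in these data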
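System – human MC4R-expressing U2OS cells · Also added – Melanotan II · Dosing – one concentration, 6.5 µM nominal · Timing – 30-min compound, 1-h challenge, 1-h detection, room temperature · Measured by – Eu-cAMP/anti-cAMP TR-FRET, emission 671 nm · Replicates – singlicate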
SMARCA2 act: SMARCA2 (BRM) function activators, primary screen, cell-based, luminescence, high throughput; MG213 cells, MMTV-luciferase reporter, dexamethasone, overnight; activation, % at 9.1 µM; actives 1% (n = 370,000); AID 652017, 2013; in the data active = activation above about 7.8%
MC4R barr conf: MC4R beta-arrestin agonists, retest, confirmation, cell-based, luminescence, U2OS. actives 31% (n = 2,400). U2OS MC4R beta-arrestin recruitment; scaled DMSO 0%, Melanotan II 100%. activation, % at 8.9 µM. shares compounds with MC4R ag barr;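 active = mean activation across replicates above the hit cutoff set in the earlier primary screen, cut at about 8% in these data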
MOR-DOR barr ag: agonists of MOR-DOR heterodimerization, counter-screen for MC4R biased agonist project, cell-based, luminescence; shares compounds with MC4R ag barr; U2OS PathHunter beta-arrestin, beta-gal luminescence; percent of deltorphin B response, DMSO zero; activation, % at 9.2 µM; actives 5.8% (n = 2,400); AID 602194, 2012;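 active = mean activation across replicates exceeds the hit threshold derived in the earlier primary screen, cut at about 18% in these data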
Numbers stand for hits; - = inactive; . = no result shown. A selection: hits, their analogues and other compounds. The true share with any hit is near 2.1%.

SMILES | MC4R ag barr | CFTR F508del cor | MC4R antag cAMP | SMARCA2 act | MC4R barr conf | MOR-DOR barr ag
Cc1cc(Br)cn2c(Cc3ccccc3)c(-c3ccc(Cl)cc3)nc12 | . | - | . | - | . | .
COc1ccc(-c2cc(C(=O)Nc3c(C)nn(Cc4ccccc4Cl)c3C)no2)cc1 | 12.6 | . | - | - | 10.7 | -
CC(C)NC(=O)N[C@H]1CC[C@H](CC(=O)NCCN2CCCC2)O[C@@H]1CO | . | - | . | . | . | .
COc1ccccc1CNc1nc(C)c(C(=O)N(C)C)s1 | - | - | - | - | . | .
CC(C)(C)OC(=O)N[C@@H](Cc1ccccc1)c1nnc(SCC(=O)c2ccc(Cl)cc2)o1 | 34.9 | . | - | - | - | -
Cc1cccc[n+]1CCCCCCCCCC[n+]1ccccc1C | - | - | - | - | . | .
C[C@H](CO)N1C[C@H](C)[C@H](CN(C)C(=O)C2CCCCC2)OCCCC[C@H](C)Oc2ccc(NS(C)(=O)=O)cc2C1=O | . | - | . | . | . | .
C[C@H](CO)N1C[C@H](C)[C@H](CN(C)Cc2ccc(Oc3ccccc3)cc2)Oc2ccc(NS(C)(=O)=O)cc2CC1=O | . | - | . | . | . | .
Cc1cc(C)c(OCC(=O)Nc2ccc(NC(=O)c3ccco3)cc2)c([N+](=O)[O-])c1 | 12.6 | . | - | - | - | -
COc1ccccc1NC(=O)COC(=O)c1ccc2c(c1)OCCO2 | 18.7 | - | - | - | - | -
Cc1noc(C)c1S(=O)(=O)Nc1ccc2c(c1)C(=O)N([C@H](C)CO)C[C@@H](C)[C@@H](CN(C)C(=O)c1ccncc1)OCCCC[C@@H](C)O2 | . | - | . | . | . | .
OC(c1ccc(F)cc1)c1ncc(-c2ccccc2F)[nH]1 (configuration not stated) | - | - | - | - | . | .
CCCNC(=O)C[C@@H]1CC[C@H]2[C@@H](COC[C@H](O)CN2C(=O)Nc2cccc(Cl)c2)O1 | . | - | . | . | . | .
Cc1ccc(S(=O)(=O)N(C)C[C@@H]2Oc3ccc(NS(=O)(=O)c4c(C)noc4C)cc3C(=O)N([C@@H](C)CO)C[C@H]2C)cc1 | . | - | . | . | . | .
O=C(COC(=O)/C=C/c1ccc(Cl)cc1)Nc1ccc2c(c1)OCCO2 | 24.0 | . | - | - | - | -
O=C(CSc1ccc(Cl)cc1)NC1CCCc2ccccc21 (configuration not stated) | 10.9 | . | - | - | - | -
CCOc1ccc(NC(=O)C(=O)NCC2CCCN2CC)cc1 (configuration not stated) | - | . | - | - | . | .
CCSc1nnc(-c2ccc(Cl)cc2)c2ccccc12 | 18.8 | . | - | - | - | -
O=C(COC(=O)c1sc2ccccc2c1Cl)Nc1ncc(Cl)cc1Cl | 26.6 | . | - | - | - | -
C[C@@H]1CCCCO[C@H](CN(C)C(=O)c2ccccc2)[C@H](C)CN([C@@H](C)CO)C(=O)c2cc(NS(=O)(=O)c3ccc(F)cc3)ccc2O1 | . | - | . | . | . | .
Cc1cccc(OCCCn2c(=O)sc3ccccc32)c1 | - | . | - | - | . | .
CC1CCc2c(sc3ncn4c(SCC(=O)NCc5ccco5)nnc4c23)C1 (configuration not stated) | 10.0 | - | - | - | 9.9 | -
OC(CNCCC1C=Nc2ccccc21)Cn1c2ccc(Cl)cc2c2cc(Cl)ccc21 (configuration not stated) | 17.2 | . | - | - | - | 31.2
Cc1ccc(NC(=O)c2ccc(N/N=C/c3cccc(O)c3)c([N+](=O)[O-])c2)cc1 | 9.9 | . | - | - | - | -
CCCCCCCCCCOC(=O)Cn1c(COc2cccc(C)c2)[n+](C)c2ccccc21 | 19.5 | - | - | - | 28.3 | -
SMILES | MC4R ag barr | CFTR F508del cor | MC4R antag cAMP | SMARCA2 act | MC4R barr conf | MOR-DOR barr ag
C=CCNC(=S)N1CCN(c2ncc(C(F)(F)F)cc2Cl)CC1 | - | - | - | - | . | .
CC1=C(C)/C(=N\OS(=O)(=O)c2ccc(C)cc2)C=CC1=O | - | . | - | - | . | .
CCc1ccc(C(=O)c2ccccc2C(=O)O)s1 | - | . | - | - | . | .
Cc1cccc(-c2nnc(-c3cccc4ccccc34)o2)c1 | - | - | - | - | . | .
COc1cccc(OC)c1C(=O)Nc1nc(COc2ccccc2)cs1 | 12.1 | - | - | - | - | -
CC=Cc1ccc2n(c1=O)C[C@@H]1[C@@H](CO)[C@H](C(=O)NCCC)[C@H]2N1Cc1ccccc1 (mixture of isomers) | . | - | . | . | . | .
Cc1ccc(OCC(=O)Nc2ccc(NC(=O)c3ccco3)cc2)c(C)c1 | 18.4 | - | - | - | - | -
CCc1ccc(C(=O)COC(=O)c2cnc(C)cn2)cc1 | - | - | - | - | . | .
CC(=O)Nc1ccc(S(=O)(=O)Nc2cc(C)c(-n3nc4ccccc4n3)cc2O)cc1 | 11.3 | . | - | - | - | -
C=CCn1c(SCC(=O)Nc2ccc(C(=O)OC(C)C)cc2)nnc1-c1cccs1 | 23.2 | . | - | - | - | -
CC(C)(C)C1CCc2onc(C(=O)Nc3cnn(Cc4ccc(F)cc4)c3)c2C1 (configuration not stated) | - | . | - | - | . | .
CC(C)CC(=O)OC1C(N2CCOCC2)c2c(ccc(/C=C/C(=O)N3CCOCC3)c2O)OC1(C)C (configuration not stated) | 12.4 | - | - | - | - | -
CCC(=O)Nc1ccc2c(c1)OC[C@@H](C)N(C(=O)CC1CC1)C[C@H](C)[C@H](OC)CN(C)C2=O | . | - | . | . | . | .
COc1ccc(-c2oc3ccc(-c4ccc5c(c4)OCO5)cc3c2C#CC2(O)CCCCC2)cc1 | 15 | - | - | - | 17 | -
CCCCCCn1c(C)nc2c(c1=O)c1nc3ccccc3nc1n2/N=C/c1ccco1 | 24.8 | . | - | - | - | -
CC(=O)N(C)C[C@@H]1Oc2ncc(-c3ccccc3C)cc2C(=O)N([C@H](C)CO)C[C@@H]1C | . | - | . | . | . | .
CC(=O)Nc1cc(-c2ccc(C(=O)NC3CC3)cc2)cn2c(-c3cccc(C(C)=O)c3)cnc12 | 16.4 | - | - | - | 18.3 | -
O=C(CSc1c(Cl)cccc1Cl)NC1CCCc2ccccc21 (configuration not stated) | 31.1 | - | - | - | - | -
COc1ccc(-c2cn(CC[C@H]3CC[C@H](NC(=O)NC(C)C)[C@@H](CO)O3)nn2)cc1 | . | - | . | . | . | .
CC(=O)c1ccc(Cc2ccc(C(C)=O)s2)s1 | 11.0 | - | - | - | 11.8 | -
O=C(Cc1coc2ccc3ccccc3c12)Nc1nnc(C2CC2)s1 | 27.4 | . | - | - | 9.5 | -
C=CCn1c(O)c(N=NC(=S)Nc2ccc(OC)cc2)c2ccccc21 | - | . | - | - | . | .

Bioassay records from PubChem BioAssay.
